ChEMBL document CHEMBL1150779, “Triazolopyrimidine-based dihydroorotate dehydrogenase inhibitors with potent and selective activity against the malaria parasite Plasmodium falciparum” (J Med Chem, 2008)
pEC50, pIC50: −log10 of the molar value.

What was measured:
[1] = target: T1, Dihydroorotate dehydrogenase (Plasmodium falciparum, UniProt Q54A96); assay: Inhibition of Plasmodium falciparum DHODH assessed as reduction of 2,6-dichloroindophenol by stopped flow spectroscopy
T1 sequence (Q54A96 whole entry): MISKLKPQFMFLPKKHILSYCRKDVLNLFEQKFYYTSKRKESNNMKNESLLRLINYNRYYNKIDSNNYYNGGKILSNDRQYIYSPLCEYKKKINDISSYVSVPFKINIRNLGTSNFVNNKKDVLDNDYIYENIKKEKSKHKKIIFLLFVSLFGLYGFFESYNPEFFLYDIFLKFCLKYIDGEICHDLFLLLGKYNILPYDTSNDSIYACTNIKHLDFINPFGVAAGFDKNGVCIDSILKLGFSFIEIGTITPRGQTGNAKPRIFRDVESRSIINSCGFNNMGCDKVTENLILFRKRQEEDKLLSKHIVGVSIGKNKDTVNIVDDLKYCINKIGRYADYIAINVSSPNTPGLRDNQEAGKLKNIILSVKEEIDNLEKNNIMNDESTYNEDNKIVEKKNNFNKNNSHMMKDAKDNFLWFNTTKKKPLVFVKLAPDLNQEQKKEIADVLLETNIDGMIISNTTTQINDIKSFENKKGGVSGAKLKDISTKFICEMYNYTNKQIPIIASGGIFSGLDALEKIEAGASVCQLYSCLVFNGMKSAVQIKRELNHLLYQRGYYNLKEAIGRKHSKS
Procedure, shortened: (§1)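 Truncated soluble enzyme expressed in E. coli. Steady-state assay: DCIP (0.12 mM) reduction at 600 nm, 5–10 nM enzyme, 0.2 mM L-dihydroorotate, 0.02 mM CoQD, in 100 mM HEPES pH 8.0, 150 mM NaCl, 10% glycerol, 0.1% Triton, 20°C.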

Plasmodium falciparum [2] = assay: Antiplasmodial activity against Plasmodium falciparum 3D7 in erythrocytes as [3H]hypoxanthine uptake; type: functional, organism-based
Procedure, shortened: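 Parasites grown in RPMI-1640 with 20% human type A+ plasma and 2% (w/v) red blood cells; drug-treated infected erythrocytes assayed for [3H]-hypoxanthine uptake. Triplicate points over a range of inhibitor concentrations; EC50 from fit of % proliferation to a Hill-type equation; reported values average at least 2 independent experiments.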

[3] = target: Dihydroorotate dehydrogenase (quinone), mitochondrial (Homo sapiens, UniProt Q02127); assay: Inhibition of human DHODH assessed as reduction of 2,6-dichloroindophenol by stopped flow spectroscopy
Dihydroorotate dehydrogenase (quinone), mitochondrial, sequence (Q02127 whole entry): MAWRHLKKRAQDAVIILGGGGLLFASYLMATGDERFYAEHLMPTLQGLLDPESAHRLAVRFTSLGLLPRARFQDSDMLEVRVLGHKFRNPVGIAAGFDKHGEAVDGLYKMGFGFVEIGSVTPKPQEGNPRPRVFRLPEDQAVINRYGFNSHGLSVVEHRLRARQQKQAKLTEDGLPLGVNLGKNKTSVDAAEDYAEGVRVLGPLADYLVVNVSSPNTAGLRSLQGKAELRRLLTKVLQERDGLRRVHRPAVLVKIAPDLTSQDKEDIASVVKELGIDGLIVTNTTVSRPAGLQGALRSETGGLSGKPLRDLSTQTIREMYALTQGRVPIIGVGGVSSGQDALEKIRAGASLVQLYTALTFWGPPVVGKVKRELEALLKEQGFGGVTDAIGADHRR
Procedure, shortened: as §1, with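 “20°C. CoQ-independent oxidase background subtracted; triplicate points per concentration; IC50 from curve fit, ≥2 experiments.” for “20°C.”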

Plasmodium falciparum [4] = assay: Antiplasmodial activity against Plasmodium falciparum FCR3 in erythrocytes as [3H]hypoxanthine uptake; details: FCR3, 3 h
Plasmodium falciparum [5] = assay: Antiplasmodial activity against Plasmodium falciparum K1 in erythrocytes as [3H]hypoxanthine uptake; details: K1, 3 h
Plasmodium falciparum [6] = assay: Antiplasmodial activity against Plasmodium falciparum Dd2 in erythrocytes as [3H]hypoxanthine uptake; details: Dd2, 3 h
Plasmodium falciparum [7] = assay: Antiplasmodial activity against Plasmodium falciparum HB3 in erythrocytes as [3H]hypoxanthine uptake; details: HB3, 3 h
Plasmodium falciparum [8] = assay: Antiplasmodial activity against Plasmodium falciparum D6 in erythrocytes as [3H]hypoxanthine uptake; details: D6, 3 h
L1210 = assay: Cytotoxicity against mouse L1210 cells

| pIC50 [1] | pIC50 (Plasmodium falciparum [2]) | pIC50 [3] | pEC50 (Plasmodium falciparum [4]) | pEC50 (Plasmodium falciparum [5]) | pEC50 (Plasmodium falciparum [6]) | pEC50 (Plasmodium falciparum [7]) | pEC50 (Plasmodium falciparum [8]) | SMILES | pEC50 (L1210) |
| --- | --- | --- | --- | --- | --- | --- | --- | --- | --- |
| 5.77 | 5.80 | < 3.70 | – | – | – | – | – | Cc1cc(Nc2cnc3ccccc3c2)n2ncnc2n1 | – |
| 6.68 | 5.48 | < 3.70 | – | – | – | – | – | FC(F)(F)c1cc(Nc2ccc3ccccc3c2)n2ncnc2n1 | – |
| 4.03 | 4.46 | < 3.70 | – | – | – | – | – | Cc1cc(N(Cc2ccccc2)c2ccc3ccccc3c2)n2ncnc2n1 | – |
| 5.70 | 6.39 | < 3.70 | – | – | – | – | – | Cc1cc(Nc2ccc3c(=O)cc(C)oc3c2)n2ncnc2n1 | – |
| 5.52 | 4.80 | < 3.70 | – | – | – | – | – | Cc1cc(N(C)c2ccc3ccccc3c2)n2ncnc2n1 | – |
| – | 7.10 | < 3.70 | 6.74 | 6.85 | 6.85 | 7.00 | 7.24 | Cc1cc(Nc2ccc3ccccc3c2)n2ncnc2n1 | < 5.00 |
| < 3.70 | < 4.30 | < 3.70 | – | – | – | – | – | Cc1cc(Nc2ccc(C(N)=O)cc2)n2ncnc2n1 | – |
| 6.48 | 5.77 | < 3.70 | – | – | – | – | – | Cc1cc(Nc2cc3ccccc3cc2O)n2ncnc2n1 | – |
| 6.72 | 6.51 | < 3.70 | – | – | – | – | – | CCc1cc(Nc2ccc3ccccc3c2)n2ncnc2n1 | – |
| 6.80 | 6.26 | < 3.70 | – | – | – | – | – | Cc1nc2ncnn2c(Nc2ccc3ccccc3c2)c1C | – |
| < 4.00 | < 4.00 | < 3.70 | – | – | – | – | – | Cc1cc(Nc2ccccc2)n2ncnc2n1 | – |
| 4.35 | 5.36 | < 3.70 | – | – | – | – | – | Cc1cc(Nc2cccc3ccccc23)n2ncnc2n1 | – |

| SMILES | pIC50 [1] | pIC50 (Plasmodium falciparum [2]) | pIC50 [3] | pEC50 (Plasmodium falciparum [4]) | pEC50 (Plasmodium falciparum [5]) | pEC50 (Plasmodium falciparum [6]) | pEC50 (Plasmodium falciparum [7]) | pEC50 (Plasmodium falciparum [8]) | pEC50 (L1210) |
| --- | --- | --- | --- | --- | --- | --- | --- | --- | --- |
| Cc1cc(Nc2ccc3cc4ccccc4cc3c2)n2ncnc2n1 | 7.25 | 6.72 | < 3.70 | – | – | – | – | – | – |
| Cc1cc(Nc2ccc3ncccc3c2)n2ncnc2n1 | 5.92 | 5.66 | < 3.70 | – | – | – | – | – | – |
